Assay outcomes as filed in PubChem BioAssay.
ROMK mod = ROMK potassium channel modulators, primary screen, cell-based, thallium flux, MLSMR library; ATP-sensitive inward rectifier potassium channel 1 (Homo sapiens), P48048; Tet-inducible ROMK, thallium flux fluorescence; actives lie on both sides; B-score at 10 µM; 130,000 tested, 2% active;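 active = signal ratio slope over the read window, or its plate-corrected B-score, at least 3 SD from the plate mean, either direction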;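 note: B-score of the F/F0 ratio slope over 7 to 12 s after thallium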
Target sequence (P48048 whole entry, looked up): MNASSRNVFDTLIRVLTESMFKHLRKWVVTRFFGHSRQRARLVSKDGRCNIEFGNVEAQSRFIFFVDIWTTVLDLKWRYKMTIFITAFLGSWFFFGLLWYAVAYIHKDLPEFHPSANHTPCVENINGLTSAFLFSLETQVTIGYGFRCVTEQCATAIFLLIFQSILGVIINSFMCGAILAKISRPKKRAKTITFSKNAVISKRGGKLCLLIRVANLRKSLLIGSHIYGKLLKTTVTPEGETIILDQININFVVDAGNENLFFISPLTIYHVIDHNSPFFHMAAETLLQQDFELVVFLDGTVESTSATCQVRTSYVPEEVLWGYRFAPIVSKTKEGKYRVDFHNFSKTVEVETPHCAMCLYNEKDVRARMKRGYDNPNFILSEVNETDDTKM
p97 ATPase inh = inhibitors of human p97 ATPase, primary screen, biochemical. Transitional endoplasmic reticulum ATPase (Homo sapiens), P55072. inhibition, % at 8 µM. 220,000 tested, 0.42% active. AID 1481, 2009. recombinant p97 ATPase, Kinase-Glo ATP luminescence, 3 h; in the data active = inhibition above about 15%;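 note: 0% = DMSO vehicle and 100% = wells lacking enzyme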
PKD1 kinase inh = inhibitors of human PKD1 kinase, biochemical, fluorescence polarization | Serine/threonine-protein kinase D1 (Homo sapiens), Q15139 | PKD1 kinase fluorescence polarization assay | inhibition, % (test concentration not listed) | 200,000 tested, 0.056% active; in the data active = inhibition above about 50%
KCC2 mod = KCC2 cotransporter modulators, thallium flux, primary screen, cell-based, HEK293 KCC2, FluoZin-2 fluorescence, MLSMR. Solute carrier family 12 member 5 (Homo sapiens), Q9H2X9. 190,000 tested, 2.2% active. KCC2 cells, thallium flux FluoZin-2 fluorescence. AID 1456, 2008. B-score of Tl+ flux slope (higher = more flux/activation; lower = inhibition) at 10 µM;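 active = thallium flux slope and its plate-corrected score both differing from the plate sample mean at a set confidence after two filtering rounds, in either direction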;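 note: slope of fluorescence scaled to starting intensity during 10 to 20 s after thallium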
Redox H2O2 prof = compounds producing H2O2 with reducing agent – biochemical, NIH compound library profiling, artefact control for MLSCN library redox annotation, primary screen; DTT-dependent redox cycling H2O2, phenol red/HRP absorbance; 100% = 100 µM peroxide control, 0% = buffer; activation, % at 10 µM; 200,000 tested, 0.03% active; AID 878, 2007;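 active = activation of at least 50% relative to the plate's high and low controls in the primary single-dose screen; inactive = activation below 50%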;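 note: compound incubated with DTT at 0.8 mM final as the reducing agent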
MDM2 E3 inh = MDM2-luciferase reporter signal enhancers, primary screen, MDM2 E3 ligase inhibitor project, cell-based, luminescence, 1536-well. E3 ubiquitin-protein ligase Mdm2 (Homo sapiens), Q00987. cell-based MDM2 ubiquitination luciferase reporter, 2 h; 0 = plate control, 100 = twice control, blank-subtracted. AID 1230, 2008. signal enhancement, % at 5 µM. 210,000 tested, 0.11% active;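 active = signal enhancement of 30% or more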;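 note: luminescence tracks abundance of the self-degrading MDM2-luciferase fusion protein; higher signal means inhibition of MDM2 E3 ligase activity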
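System: stable MDM2–luciferase fusion reporter cells / Input: 2000 cells seeded into each well / Schedule: 4 h settle plus 2 h compound, 37 °C / Compound: single-point 5 µM / Buffer or medium: cells held in DMEM / Benchmarks: control and blank well means / Evaluation: percent signal gain over controls, blank-subtracted / Measured by: luciferase luminescence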
KCC2 sec1 = KCC2 modulators in sodium-free buffer, confirmation, cell-based, HEK293 KCC2, thallium flux, secondary assay; shares compounds with KCC2 mod; FluoZin2 fluorescence; hits give high values; normalised thallium flux (F/F0 slope) at 10 µM; 3,700 tested, 15% active; AID 1713, 2009;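 active = thallium flux slope above the same plate's solvent-only control mean plus 3 SD; inconclusive = the two replicate wells disagree; inactive = no significant difference from solvent-only control wells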
KCC2 bumet counter = thallium flux persisting under bumetanide in KCC2 cells, confirmation, counter-screen for KCC2 modulator project, cell-based, HEK293 KCC2, FluoZin2, secondary assay 3 | shares compounds with KCC2 mod | HEK293-KCC2 + bumetanide/ouabain; hits give high values | normalized thallium flux at 10 µM | 3,700 tested, 49% active;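 active = thallium entry rate above the same plate's blocked-transporter control wells by more than 3 SD; inconclusive = the two repeat wells disagree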;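 note: raw slope of fluorescence over initial fluorescence between 10 and 20 s after thallium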
KCC2 secondary2 = KCC2 modulators without ouabain present, confirmation, cell-based, HEK293 KCC2, thallium flux, FluoZin2, secondary assay 2; normalized thallium flux at 10 µM; AID 1715, 2009; 3,700 tested, 23% active; shares compounds with KCC2 mod; thallium flux FluoZin2 fluorescence; actives lie on both sides; F/F0 rise rate, 10–20 s post-thallium;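 active = thallium flux slope more than 3 SD above or below the plate's solvent-only control mean, mostly below; inconclusive = the two repeat wells disagreed; inactive = no significant shift from solvent-only controls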;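 note: raw slope with 0.1% DMSO as baseline and bumetanide as block control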
HEK counter1 = thallium flux modulation in parental HEK cells, confirmation, counter-screen for KCC2 modulator project, cell-based, counterscreen 1. 3,700 tested, 46% active. shares compounds with KCC2 mod. HEK293 parental cells, thallium flux FluoZin2, ouabain; baseline-ratio fluorescence slope, 10–20 s after thallium. AID 1716, 2009. thallium flux rate (normalised fluorescence) at 10 µM;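 active = thallium flux rate significantly above the same plate's solvent-only control wells, beyond their mean plus 3 SD; inconclusive = the two replicate wells gave conflicting results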
KCC2 ouabain = KCC2 inhibitors and activators, ouabain retest, confirmation, HEK-KCC2 cells; shares compounds with KCC2 mod; HEK293-KCC2, thallium flux FluoZin2 fluorescence; bidirectional: low = inhibitor, high = activator; raw Tl+ flux slope (below DMSO = inhibition, above = activation) at 10 µM; 3,700 tested, 48% active; AID 1717, 2009;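 active = thallium flux slope beyond 3 SD from same-plate DMSO control mean in most replicates, usually higher, sometimes lower; inconclusive = repeat tests gave conflicting results; inactive = no significant difference from controls in most replicates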;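 note: slope of initial-normalized fluorescence between seconds 10 and 20 after thallium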
HEK293 Tl flux2 = native HEK Tl+ uptake effects, second counter-screen – HEK cells, counterscreen 2, counter-screen for KCC2 modulator project, confirmation; thallium flux slope at 10 µM; HEK293 parental, thallium flux FluoZin-2 fluorescence slope; AID 1718, 2009; shares compounds with KCC2 mod; 3,700 tested, 33% active;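 active = thallium flux slope above the same plate's solvent-control mean plus 3 SD in both duplicate wells; inconclusive = duplicate wells that disagreed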;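 note: run without ouabain in cells lacking the KCC2 cotransporter; slope of fluorescence scaled to its starting value between 10 and 20 s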
Active calls of the source: *; ? = inconclusive; / = not tested or not shown. Hits are enriched below; roughly 3.4% of the tested compounds scored in any of these assays.

SMILES	ROMK mod	p97 ATPase inh	PKD1 kinase inh	KCC2 mod	Redox H2O2 prof	MDM2 E3 inh	KCC2 sec1	KCC2 bumet counter	KCC2 secondary2	HEK counter1	KCC2 ouabain	HEK293 Tl flux2
Cc1ccc(Cl)cc1NC(=S)N/N=C/c1cccc2ccccc12	/	-3	/	30*	/	0	0.0091	0.035*	0.033	?	0.028*	0.013
COC(=O)C1SCC2C(=O)N(Cc3cccc(C)c3)CC(=O)N21 (stereo not given)	0.44	-3	-4	0.52	-2	7	/	/	/	/	/	/
O=C(Oc1ccccc1)n1c(=S)oc2ccccc21	/	7	-8	0.94	0	-11	/	/	/	/	/	/
C[C@@H](O)C1NC(=O)[C@H](CCCCN)NC(=O)c2cc([N+](=O)[O-])cc(I)c2NCCC[C@@H](C(N)=O)NC1=O (stereo not given in full)	0.75	-2	0	0.94	0	/	/	/	/	/	/	/
CC1(C)NC(=O)N(CC(O)COc2ccccc2C(=O)Nc2ccccc2)C1=O (stereo not given)	0.14	3	-5	0.54	-2	-12	/	/	/	/	/	/
COc1ccc(/C(=N/OC(C)=O)c2nccc3cc(OC)c(OC)cc23)cc1OC	-0.18	7	/	0.034	/	2	/	/	/	/	/	/
COC(=O)C1=C(Nc2ccc(C)cc2)C=C(C)C(C(=O)OC)C1c1cccc(OC)c1 (stereo not given)	-1.4	-8	-4	-0.66	0	-17	/	/	/	/	/	/
O=C(CCn1c(=O)c2ccccc2n(Cc2cccc([N+](=O)[O-])c2)c1=O)N1CCc2ccccc2C1	-0.77	6	-11	-3.1*	1	1	0.0068	0.0047	0.034	0.0067	0.018*	0.011
O=C(Nc1ccc(F)cc1)c1cc(S(=O)(=O)Nc2ccc(F)cc2)cs1	/	-4	-3	-0.047	-3	-4	/	/	/	/	/	/
CCn1c(NC(C)=O)nc2ccccc21	0.041	1	-3	1.8	1	2	/	/	/	/	/	/
O=c1[nH]cnc2scc(-c3ccc(Br)cc3)c12	1.3	6	-3	/	-1	25	/	/	/	/	/	/
Cc1ccc(NC(=O)COC(=O)/C=C/c2ccccc2)cc1S(=O)(=O)N1CCOCC1	-0.48	-2	-10	-4.1*	-2	-13	?	0.0044	0.021*	?	0.012*	0.0091
CC(=O)c1c(NC(=O)c2ccccc2)[nH]c(-c2ccccc2)nc1=S	1.1	2	-4	36*	0	0	?	0.052*	0.062*	0.052*	0.052*	0.054*
O=C1CC(c2nc3ccccc3[nH]2)CN1Cc1ccccc1 (stereo not given)	/	6	-15	-3.4*	0	-2	0.012*	?	0.03	0.0082	0.021	0.011
COc1ccc(C2c3sc(=O)[nH]c3SC3C(=O)N(c4ccccc4)C(=O)C32)cc1 (stereo not given)	/	3	-5	-5.9*	0	-10	0.0055	0.0087*	0.022*	0.0097*	0.011*	0.011
CN(C)S(=O)(=O)c1cccc(COC(=O)c2ccc(Cl)cc2O)c1	/	-6	/	-0.049	/	/	/	/	/	/	/	/
Cn1c(NCCCO)nc2c1c(=O)n(Cc1ccccc1F)c(=O)n2C	1.2	4	-3	0.23	0	8	0.01	?	0.027	0.0071	0.02	0.0097
COc1ccc(CNC(=O)C(C)NC(=O)c2cc3ccccc3o2)cc1 (stereo not given)	/	4	0	-0.71	1	-7	/	/	/	/	/	/
COc1cc(OC)c(C2=NOC(C(=O)NCCc3ccccc3)C2)cc1Cl (stereo not given)	-0.75	0	-7	/	0	-16	0.0064	0.0043	0.026*	0.007	?	0.0098
CC(=O)c1cccc(NC(=O)CSc2ccc(-c3ccc4c(c3)OCO4)nn2)c1	/	-6	-8	0.38	0	-2	/	/	/	/	/	/
O=C(NCCO)c1cc([N+](=O)[O-])cc2c1C=Cc1ccccc1O2	0.84	5	8	-0.0003	0	12	/	/	/	/	/	/
Cc1ccccc1-c1nc(CN2CCC(C(=O)NCC3CCCO3)CC2)c(C)o1 (stereo not given)	/	-1	10	0	2	-20	/	/	/	/	/	/
Cc1cc(C)nc(SCC(=O)N/N=C\c2sccc2C)n1	/	-3	7	/	-5	-1	/	/	/	/	/	/
CC1CCCN(C(=O)c2ccc(S(=O)(=O)N3CCC(c4nc5ccccc5s4)CC3)cc2)C1 (stereo not given)	-2.2	5	-6	0.64	0	/	/	/	/	/	/	/
COc1ccc(C(=O)C2CCCN(C(=O)c3noc4c3CCCC4)C2)cc1F (stereo not given)	-0.68	4	5	-0.016	-1	-14	/	/	/	/	/	/
CC(C)N1C(=O)C2C(C(=O)NCc3ccccc3)C3C=CC2(O3)C1C(=O)NC(C)(C)C (stereo not given)	/	-5	6	2.8*	1	3	0.0094	0.0062	0.03	0.0077	0.026	0.01
COc1ccccc1Oc1ncnc2c1cnn2-c1ccccc1	-1.3	0	8	-5*	0	7	?	0.0056	0.033	0.0036	0.015*	0.011
O=C(CC(Cc1ccccc1)c1ccco1)NC1CCCCC1 (stereo not given)	/	0	6	/	0	-4	0.011	0.0063	0.028*	0.0077	0.013*	0.01
CC1CCN(C2CC(=O)N(c3ccccc3)C2=O)CC1 (stereo not given)	-0.2	4	10	-0.059	-1	12	/	/	/	/	/	/
Nc1ccc(O)c2c1C(=O)c1ccccc1C2=O	-0.49	-6	32	-1	2	-7	/	/	/	/	/	/
